Screening data from PubChem.
RGS4 pot – RGS4 potentiators or activators, primary screen, cell-based, HEK293 M3R inducible RGS4, calcium flux; AID 463111, 2010; B-score at 10 µM; 310,000 tested, 0.92% active; carbachol calcium flux Fluo4; hits give low values;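 active = B-score of the integrated calcium signal more than 4 SD below the library mean, with starting fluorescence not abnormally high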;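 note: negative B-score means reduced calcium response which marks RGS4 activation or potentiation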
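System – HEK293 FlpIn-TREx cells, stable M3R, doxycycline-inducible RGS4 · Reagent – ECmax carbachol challenge · Times – compound preincubation 20 min at room temperature before agonist · Technique – Fluo4 fluorescence kinetic imaging of calcium · Measure – B score of integrated Fluo4 ratio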
RGS4 block – RGS4 inhibitors, primary screen, cell-based, HEK293 M3R inducible RGS4, calcium flux | Regulator of G-protein signaling 4 (Homo sapiens), P49798 | Fluo-4 calcium flux; hits give high values; triggered by carbachol at its EC20 | B-score at 10 µM | 310,000 tested, 0.45% active;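 active = B-score, a plate-corrected calcium signal, over three deviations above library mean, with baseline fluorescence within five deviations of library mean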;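 note: RGS4 expression induced by doxycycline in cells with stable M3 receptor; B-score is computed from the integrated fluorescence ratio over baseline after carbachol; higher B-score means a larger calcium signal and so more RGS4 inhibition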
Target sequence (P49798 whole entry, looked up): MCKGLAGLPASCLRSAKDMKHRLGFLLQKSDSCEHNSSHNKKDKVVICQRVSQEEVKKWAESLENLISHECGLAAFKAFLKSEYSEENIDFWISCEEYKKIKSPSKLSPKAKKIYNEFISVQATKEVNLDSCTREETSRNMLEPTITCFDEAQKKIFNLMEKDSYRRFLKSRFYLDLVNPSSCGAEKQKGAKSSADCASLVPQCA
MrgX1 antag – antagonists of human MrgX1 receptor, primary screen, HEK293 cells, Fluo-4 calcium flux. BAM8-22 antagonism; hits give low values. B-score at 10 µM. 310,000 tested, 1.3% active. AID 588676, 2011;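 active = calcium-response B-score plate-corrected more than 3 library SD below zero, starting fluorescence within 5 deviations, no agonist response on first addition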;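 note: peak minus trough fluorescence over baseline after final BAM8-22 challenge near maximal dose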
Target sequence (Q96LB2 whole entry, looked up): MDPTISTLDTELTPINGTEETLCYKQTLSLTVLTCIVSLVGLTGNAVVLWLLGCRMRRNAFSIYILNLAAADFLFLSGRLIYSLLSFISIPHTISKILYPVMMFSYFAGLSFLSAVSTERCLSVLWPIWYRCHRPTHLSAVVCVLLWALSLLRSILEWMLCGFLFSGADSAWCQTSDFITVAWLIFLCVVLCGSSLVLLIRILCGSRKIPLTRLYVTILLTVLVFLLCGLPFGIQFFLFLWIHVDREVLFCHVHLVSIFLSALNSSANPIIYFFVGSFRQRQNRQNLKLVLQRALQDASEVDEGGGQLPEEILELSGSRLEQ
MrgX1 agonist – agonists of human MrgX1 receptor, primary screen, HEK293 cells, Fluo-4 calcium flux; 310,000 tested, 0.44% active; Fluo-4 calcium fluorescence, agonist mode; hits give high values; Mas-related G-protein coupled receptor member X1 (Homo sapiens), Q96LB2; B-score at 10 µM;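 active = calcium response B-score plate-corrected fluorescence ratio at least 3 library SD, with starting fluorescence B-score inside 5 SD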
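Material: MrgX1-expressing HEK293 cells / Dosing: compound as first of three additions / Incubation: overnight seeding, then 1 h dark dye loading / Signal: Fluo-4 NW calcium fluorescence / Evaluation: B-scored fluorescence response ratio / Benchmarks: positive and negative control wells on each plate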
MrgX1 allo act – positive allosteric modulators of MrgX1, primary screen, HEK293 cells, Fluo-4 calcium flux; Mas-related G-protein coupled receptor member X1 (Homo sapiens), Q96LB2; FDSS; hits give high values; B-score at 10 µM; 310,000 tested, 0.63% active;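 active = plate-corrected calcium response at least 3 library SD above typical, normal starting fluorescence, not activating the receptor alone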;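 note: compound read alongside a low EC10 to EC30 dose of BAM8-22 agonist; peak minus trough fluorescence over baseline measured at the second addition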
RGS4 block valid – enhanced carbachol calcium response, M3R/RGS4 cells, RGS4 inhibitor project, cell-based, validation screen, HEK293 M3R/RGS4, calcium flux | shares compounds with RGS4 block | carbachol calcium Fluo-4 fluorescence; carbachol added at its EC20; 0 = buffer wells, 100 = carbachol control | 1,700 tested, 65% active | calcium response, % at 10 µM;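 active = duplicate-averaged calcium response above the buffer-only control mean plus 5 SD of those controls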;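 note: integrated fluorescence ratio F max minus min over baseline F0; higher response in RGS4-induced cells means RGS4 inhibition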
M3R Ca ctr – carbachol calcium response in non-induced M3R cells, confirmation, counter-screen for RGS4 inhibitor project, cell-based, HEK293 M3R; shares compounds with RGS4 block; carbachol calcium Fluo-4; submaximal (EC20) carbachol stimulus; buffer wells 0%, carbachol control wells 100%; activity (percent), % at 10 µM; 1,900 tested, 20% active; call rule not given here;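 note: RGS4 induction absent so cells express M3R without RGS4; higher means more calcium signal and flags a non-specific hit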
RGS4 inh ctr2 – second counter-screen for RGS4 inhibitors: non-induced cells without carbachol; shares compounds with RGS4 block; HEK293 M3R/RGS4 non-induced, Fluo-4 calcium, no carbachol; normalised: buffer wells 0%, carbachol wells 100%; calcium response (agonist-mode artifact), % at 10 µM; 1,900 tested, 22% active; AID 493001;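 active = duplicate-averaged calcium rise in uninduced cells above buffer wells' mean plus 5 SD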
Each line names hits and unclear results; the compound was inactive in the other large screens (follow-up assays come after a bar, where shown). Rows were chosen to be rich in hits. Some 3.5% of all compounds tested hit in one or more screens of this group.

Oc1ccc(N=Nc2cccc(C(F)(F)F)c2)cc1C=Nc1ccc(N2CCOCC2)cc1	RGS4 block 9.7 | RGS4 block valid 28% | M3R Ca ctr 46% | RGS4 inh ctr2 inactive
COC(=O)NNC(=S)Nc1ccc(Br)cc1	none
COc1cc2c(cc1OC)-c1cc(Nc3ccc(N(C)C)cc3)nc(=O)n1CC2	RGS4 block 5.6 | RGS4 block valid 7.0% | M3R Ca ctr 36% | RGS4 inh ctr2 inactive
COc1ccc(S(=O)(=O)NCCC(=O)NCc2ccccc2)cc1	none | RGS4 block valid inactive | M3R Ca ctr inactive | RGS4 inh ctr2 inactive
Cc1ccc(-c2nc3cnccn3c2Nc2ccccc2)o1	RGS4 block 10 | RGS4 block valid inactive | M3R Ca ctr inactive | RGS4 inh ctr2 inactive
CCn1c(SCC(N)=O)nc2sc3c(c2c1=O)CCN(C)C3	none
CCN(CC)CCCCNc1ncc2cc(-c3cc(OC)cc(OC)c3)c(NC(=O)NC(C)(C)C)nc2n1	none
Cc1ccc(C(C[N+](=O)[O-])c2c(C)[nH]n(-c3ccccc3)c2=O)cc1 (configuration not stated)	RGS4 block 6.7, MrgX1 agonist 36 | RGS4 block valid 7.0% | M3R Ca ctr 32% | RGS4 inh ctr2 17%
CC(C)[C@H](NC(=O)c1ccco1)C(=O)OCC(=O)c1ccc2c(c1)NC(=O)CO2	none
Cn1c(=O)c2ncn(CC(=O)N/N=C/c3ccco3)c2n(C)c1=O	none
Cc1ccc(-c2csc(NC(=O)C3=COCCO3)n2)cc1	none | RGS4 block valid inactive | M3R Ca ctr inactive | RGS4 inh ctr2 inactive
CN(C)S(=O)(=O)c1cccc(NC(=O)c2cc(=O)[nH]c3ccccc23)c1	none
CC(C)c1nc(SCC(=O)Nc2ccc(C(=O)O)cc2)c2c3c(sc2n1)CCCC3	RGS4 block 4.7 | RGS4 block valid 13% | M3R Ca ctr inactive | RGS4 inh ctr2 inactive
O=C(OCC(=O)N1CCN(C(=O)c2ccco2)CC1)c1cc(-c2ccc(Cl)c(Cl)c2Cl)nc2ccccc12	none
O=C(N/N=C\c1cn[nH]c1-c1ccc(Cl)cc1)c1cccs1	none
C=CCNc1nnc(SC2CC(=O)N(c3ccc(OCCC)cc3)C2=O)s1 (configuration not stated)	none | RGS4 block valid inactive | M3R Ca ctr inactive | RGS4 inh ctr2 inactive
Oc1c(Cl)cc(Cl)cc1C=Nc1ccc(N2CCOCC2)cc1	RGS4 block 5 | RGS4 block valid inactive | M3R Ca ctr inactive | RGS4 inh ctr2 93%
COc1ccc(/C=C2\SC(=Nc3ccccc3)NC2=O)cc1	none
CCOC(=O)c1cc(C#N)c(SCC(=O)OC)[nH]c1=O	none
CCc1noc(C)c1C(=O)Nc1cc(S(=O)(=O)N2CCOCC2)ccc1OC(C)C	none
COc1cccc(CN(C)C(=O)CCNC(=O)c2ccc(Br)cc2)c1	none
CCn1nc(NS(=O)(=O)c2ccc(F)cc2)c2cc3cccc(C)c3nc21	none | RGS4 block valid inactive | M3R Ca ctr inactive | RGS4 inh ctr2 inactive
O=S(=O)(C/C(=C/CO)S(=O)(=O)c1ccccc1)c1ccccc1	RGS4 block 10, MrgX1 agonist 34 | RGS4 block valid 38% | M3R Ca ctr 36% | RGS4 inh ctr2 16%
COCCNC(=S)N(CCc1c(C)[nH]c2ccc(F)cc12)Cc1cccs1	none | RGS4 block valid inactive | M3R Ca ctr inactive | RGS4 inh ctr2 inactive
CCCCC1=CC2=C(c3ccco3)C(=O)C(C)(OC(=O)c3ccc(OC)cc3)C(=O)C2=CN1CCN1CCOCC1 (configuration not stated)	none | RGS4 block valid inactive | M3R Ca ctr inactive | RGS4 inh ctr2 inactive
O=C1N=C2SCCN2/C1=C\c1ccc(Cl)cc1	RGS4 block 25.2 | RGS4 block valid 85.0% | M3R Ca ctr inactive | RGS4 inh ctr2 inactive
COc1cc(/C=C2\S/C(=N/S(=O)(=O)Cc3ccccc3)NC2=O)c([N+](=O)[O-])cc1OC	none | RGS4 block valid inactive | M3R Ca ctr inactive | RGS4 inh ctr2 inactive
COC(=O)Cn1cc([N+](=O)[O-])nc1C	none
OCCCc1nc2ccccc2[nH]1	none
O=c1[nH]c(-c2ccccc2Cl)nc2c1sc(=S)n2-c1ccccc1	RGS4 block 5.12 (no result: MrgX1 antag, MrgX1 agonist, MrgX1 allo act) | RGS4 block valid 12.0% | M3R Ca ctr inactive | RGS4 inh ctr2 inactive
Cc1cc(C)n(CC(O)Cn2c3ccc(Cl)cc3c3cc(Cl)ccc32)c(=O)n1 (configuration not stated)	RGS4 block 8 | RGS4 block valid 25% | M3R Ca ctr inactive | RGS4 inh ctr2 inactive
Oc1c(Br)cccc1/C=N/c1ncn[nH]1	RGS4 block 4.7 | RGS4 block valid 7.5% | M3R Ca ctr inactive | RGS4 inh ctr2 inactive
COC(=O)C(C)Sc1nc2c(c(=O)[nH]c(=O)n2C)n1CCC(C)C (configuration not stated)	RGS4 block 5.7 | RGS4 block valid 26% | M3R Ca ctr 56% | RGS4 inh ctr2 inactive
CCOC(=O)C1=C(c2ccccc2)NC(=O)NC1c1ccsc1 (configuration not stated)	none
Nc1ccc(-c2cc(-c3cccc(N)c3)nc(-c3ccccc3)n2)cc1	none | RGS4 block valid inactive | M3R Ca ctr inactive | RGS4 inh ctr2 inactive
N#Cc1ccccc1NC(=O)C1SC(=Nc2ccccc2)C(C(=O)Nc2ccc(Cl)cc2)=C1N (configuration not stated)	RGS4 block 5.8 | RGS4 block valid inactive | M3R Ca ctr inactive | RGS4 inh ctr2 inactive
COc1ccc(OC)c(C2C=C(C34CC5CC(CC(C5)C3)C4)NC(=S)N2)c1 (configuration not stated)	RGS4 block 8.8 | RGS4 block valid 14% | M3R Ca ctr inactive | RGS4 inh ctr2 inactive
CCn1nc(NS(=O)(=O)c2ccc([N+](=O)[O-])cc2)c2cc3ccccc3nc21	none | M3R Ca ctr inactive | RGS4 inh ctr2 inactive
CCOC(=O)C(=Cc1ccc(-n2ccnc2)cc1)C(=O)OCC	RGS4 block 13 | RGS4 block valid 18% | M3R Ca ctr inactive | RGS4 inh ctr2 inactive
Cn1c(=O)c2c(-c3ccccc3)n(-n3cnnc3)cc2n(C)c1=O	RGS4 block 5.4 | RGS4 block valid 11% | M3R Ca ctr inactive | RGS4 inh ctr2 inactive
Cc1cccc(C(=O)NCCNc2nc3cc(C)c(C)cc3cc2C)c1	none | RGS4 block valid inactive | M3R Ca ctr inactive | RGS4 inh ctr2 inactive
CCOc1cc(/C=N/NC(=O)c2cc3c(ccc4ccccc43)o2)ccc1O	none
CN1[C@@H]2CC[C@H]1CC(OC(=O)C(O)c1ccccc1)C2 (some centres not stated)	none (no result: RGS4 pot, RGS4 block)
